The source made the active and inactive calls. The calls are words filed in the database; no cut-off is given here.
What follows are compounds tested against T1, 5-hydroxytryptamine receptor 3A (Homo sapiens) (UniProt P46098) (assay: Antagonist activity at 5HT3A (unknown origin) transfected in HEK cells assessed as decrease in agonist-induced intracellular calcium release incubated for 30 mins by FRET assay).
T1 sequence (whole entry): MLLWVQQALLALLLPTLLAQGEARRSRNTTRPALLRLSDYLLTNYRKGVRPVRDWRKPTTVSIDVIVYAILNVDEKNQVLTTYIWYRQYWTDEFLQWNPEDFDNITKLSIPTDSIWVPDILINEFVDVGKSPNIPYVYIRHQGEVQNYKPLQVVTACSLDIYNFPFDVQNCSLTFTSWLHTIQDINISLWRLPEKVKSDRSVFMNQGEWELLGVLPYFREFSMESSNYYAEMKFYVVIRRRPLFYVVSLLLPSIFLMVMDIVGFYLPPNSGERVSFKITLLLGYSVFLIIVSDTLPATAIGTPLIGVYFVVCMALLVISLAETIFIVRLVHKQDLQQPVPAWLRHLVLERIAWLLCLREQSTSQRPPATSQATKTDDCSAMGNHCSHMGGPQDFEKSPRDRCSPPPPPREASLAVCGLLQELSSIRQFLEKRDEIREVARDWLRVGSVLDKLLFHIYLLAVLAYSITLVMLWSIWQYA
Format: cell-based
Procedure, shortened: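 CNiFER HEK cell monolayers stably expressing the receptor. Test compound at three concentrations in aCSF, preincubated 30 min at 37 °C, 6% CO2, before agonist addition: epibatidine for α4β2, 5-HT for 5-HT3A. TN-XXL FRET ratio (527/485 nm) read over 120 s at 37 °C, agonist injected at 30 s, triplicate wells. Agonist EC50 shifts fitted. KA computed as [A]/(DR−1) (competitive) or [A]/(Δmax/Δ−1) (noncompetitive). At least three independent experiments. α4β2 stoichiometry not distinguished.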

Compound | Ka [µM]
c1ccc(CN(Cc2ccccn2)c2cc(-c3ccsc3)ncn2)nc1 | > 10
COc1ccccc1-c1cc(N(Cc2ccccn2)Cc2ccccn2)ncn1 | > 10
COc1ccc(-c2cc(N(Cc3ccccn3)Cc3ccccn3)ncn2)c(F)c1 | 5.4
COc1cc(F)ccc1-c1cc(N(Cc2ccccn2)Cc2ccccn2)nc(N)n1 | > 10
FC(F)(F)c1nc(-c2ccsc2)cc(N(Cc2ccccn2)Cc2ccccn2)n1 | 3.6
COc1ccccc1-c1cc(N(Cc2ccccn2)Cc2ccccn2)nc(S(C)(=O)=O)n1 | > 10

These compounds were tested against T2, Neuronal acetylcholine receptor subunit alpha-7 (Homo sapiens, UniProt P36544) (assay: Agonist activity at human alpha7 nAChR transfected in HEK cells assessed as increase in intracellular calcium release incubated for 30 mins in presence of PNU-120596 by FRET assay).
Format: cell-based
Procedure, shortened: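 HEK cell line stably expressing α7 nAChR and the CNiFER (TN-XXL) biosensor, grown in DMEM + 10% FBS, 1% glutamine, 37 °C, 6% CO2. Cells preincubated 30 min at 37 °C in aCSF containing 10 μM PNU-120596 (final). Agonist injected at 30 s. FRET ratio (527/485 nm) followed over 120 s at 37 °C, triplicate wells. EC50 from variable-slope sigmoidal fit of mean peak ratios, normalized to the 316 μM response.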

T2 sequence (P36544 whole entry): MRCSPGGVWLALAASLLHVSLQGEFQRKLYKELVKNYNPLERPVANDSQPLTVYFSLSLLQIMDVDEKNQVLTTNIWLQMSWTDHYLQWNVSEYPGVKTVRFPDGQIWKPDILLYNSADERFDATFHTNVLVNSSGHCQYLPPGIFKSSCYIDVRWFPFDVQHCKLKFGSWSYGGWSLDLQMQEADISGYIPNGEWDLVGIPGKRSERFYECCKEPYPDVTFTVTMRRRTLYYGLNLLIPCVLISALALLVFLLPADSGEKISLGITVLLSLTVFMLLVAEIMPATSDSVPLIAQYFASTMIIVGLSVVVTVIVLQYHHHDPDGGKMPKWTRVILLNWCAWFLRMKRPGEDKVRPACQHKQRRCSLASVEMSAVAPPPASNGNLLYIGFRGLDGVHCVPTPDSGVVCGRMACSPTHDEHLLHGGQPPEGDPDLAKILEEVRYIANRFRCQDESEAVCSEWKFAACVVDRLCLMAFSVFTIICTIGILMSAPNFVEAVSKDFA

Compound | EC50 [nM]
c1ccc(CN(Cc2ccccn2)c2cc(-c3ccsc3)ncn2)nc1 | 2100
COc1ccccc1-c1cc(N(Cc2ccccn2)Cc2ccccn2)ncn1 | 140
COc1ccc(-c2cc(N(Cc3ccccn3)Cc3ccccn3)ncn2)c(F)c1 | 69
COc1cc(F)ccc1-c1cc(N(Cc2ccccn2)Cc2ccccn2)nc(N)n1 | 120
FC(F)(F)c1nc(-c2ccsc2)cc(N(Cc2ccccn2)Cc2ccccn2)n1 | 2500
COc1ccccc1-c1cc(N(Cc2ccccn2)Cc2ccccn2)nc(S(C)(=O)=O)n1 | 690

Each compound was assayed against T2, Neuronal acetylcholine receptor subunit alpha-7 (assay: Agonist activity at human alpha7 nAChR expressed in Xenopus laevis oocytes assessed as increase in channel currents at 30 uM at -60 mV holding potential by two electrode voltage clamp assay).
Format: cell-based
Procedure, shortened: (§1)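 Oocytes expressing human α7 nAChR (with human RIC-3 cDNA available), clamped at -60 mV in Ringer's pH 7.2 with 1 µM atropine, 2 mL/min flow. Drug applied 12 s, 211 s washout. Responses normalized to mean of two 60 µM ACh precontrol responses per oocyte. Data from six cells. Concentration-response data fit to the Hill equation. Sequence included 30 µM test compound, then 60 µM ACh, then 10 µM PNU-120596.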

Compound | Activity
COc1ccccc1-c1cc(N(Cc2ccccn2)Cc2ccccn2)ncn1 | Active
COc1ccc(-c2cc(N(Cc3ccccn3)Cc3ccccn3)ncn2)c(F)c1 | Active

Each compound was assayed against T2, Neuronal acetylcholine receptor subunit alpha-7 (assay: Agonist activity at human alpha7 nAChR expressed in Xenopus laevis oocytes assessed as increase in channel currents at -60 mV holding potential by two electrode voltage clamp assay relative Ach).
Format: cell-based
Procedure, shortened: as §1

Compound | EC50 [nM] | Imax
COc1ccccc1-c1cc(N(Cc2ccccn2)Cc2ccccn2)ncn1 | 3350 | 0.89
COc1ccc(-c2cc(N(Cc3ccccn3)Cc3ccccn3)ncn2)c(F)c1 | 600 | 0.53

The compounds below were run against T2, Neuronal acetylcholine receptor subunit alpha-7 (assay: Inhibition of human alpha7 nAChR expressed in Xenopus laevis oocytes assessed as decrease in ACh-induced channel currents at -60 mV holding potential by two electrode voltage clamp assay).
Format: cell-based
Procedure, shortened: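 Human α7 nAChR in oocytes under two-electrode voltage clamp at -60 mV, Ringer's pH 7.2, 2 mL/min. Test compound applied 12 s with 211 s washout, then 60 µM ACh applied. ACh response normalized to the mean of two ACh precontrols per oocyte. Inhibition concentration-response curves from six cells, Hill equation fit.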

Compound | IC50 [nM]
COc1ccccc1-c1cc(N(Cc2ccccn2)Cc2ccccn2)ncn1 | 3500
COc1ccc(-c2cc(N(Cc3ccccn3)Cc3ccccn3)ncn2)c(F)c1 | 1300

Species: Mus musculus
Experiment: Agonist activity at mouse alpha1beta1epsilondelta nAChR expressed in Xenopus laevis oocytes assessed as increase in channel currents at 30 uM at -60 mV holding potential by two electrode voltage clamp assay
Format: cell-based
Procedure, shortened: (§2)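 Two-electrode voltage clamp on oocytes at -60 mV in Ringer's (115 mM NaCl, 2.5 mM KCl, 1.8 mM CaCl2, 10 mM HEPES, 1 µM atropine, pH 7.2), 4 mL/min flow. Test compound applied 6 s, then 271 s washout. Normalized to mean of two ACh precontrols: 30 µM for α1β1εδ, 100 µM for α3β4, 100 µM for LS α4β2, 10 µM for HS α4β2.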

Compound | Activity
COc1ccccc1-c1cc(N(Cc2ccccn2)Cc2ccccn2)ncn1 | inactive
COc1ccc(-c2cc(N(Cc3ccccn3)Cc3ccccn3)ncn2)c(F)c1 | inactive

Each compound was assayed against T3, Neuronal acetylcholine receptor; alpha3/beta4 (Homo sapiens) (UniProt P30926+P32297) (assay: Agonist activity at human alpha3beta4 nAChR expressed in Xenopus laevis oocytes assessed as increase in channel currents at 30 uM at -60 mV holding potential by two electrode voltage clamp assay).
Format: cell-based
Procedure, shortened: as §2

Compound | Activity
COc1ccccc1-c1cc(N(Cc2ccccn2)Cc2ccccn2)ncn1 | inactive
COc1ccc(-c2cc(N(Cc3ccccn3)Cc3ccccn3)ncn2)c(F)c1 | inactive

These compounds were tested against T4, Neuronal acetylcholine receptor; alpha4/beta2 (Homo sapiens) (UniProt P17787+P43681) (assay: Agonist activity at human (alpha4)2 (beta2)3 nAChR expressed in Xenopus laevis oocytes assessed as increase in channel currents at 30 uM at -60 mV holding potential by two electrode voltage clamp assay).
Format: cell-based
Procedure, shortened: as §2

Compound | Activity
COc1ccccc1-c1cc(N(Cc2ccccn2)Cc2ccccn2)ncn1 | inactive
COc1ccc(-c2cc(N(Cc3ccccn3)Cc3ccccn3)ncn2)c(F)c1 | inactive

These compounds were tested against T4, Neuronal acetylcholine receptor; alpha4/beta2 (Homo sapiens) (assay: Agonist activity at human (alpha4)3 (beta2)2 nAChR expressed in Xenopus laevis oocytes assessed as increase in channel currents at 30 uM at -60 mV holding potential by two electrode voltage clamp assay).
Format: cell-based
Procedure, shortened: as §2

Compound | Activity
COc1ccccc1-c1cc(N(Cc2ccccn2)Cc2ccccn2)ncn1 | inactive
COc1ccc(-c2cc(N(Cc3ccccn3)Cc3ccccn3)ncn2)c(F)c1 | inactive

Species: Mus musculus
Experiment: Inhibition of mouse alpha1beta1epsilondelta nAChR expressed in Xenopus laevis oocytes assessed as increase in channel currents at 30 uM at -60 mV holding potential by two electrode voltage clamp assay
Format: cell-based

Compound | inhibition activity (active/inactive)
COc1ccccc1-c1cc(N(Cc2ccccn2)Cc2ccccn2)ncn1 | Active
COc1ccc(-c2cc(N(Cc3ccccn3)Cc3ccccn3)ncn2)c(F)c1 | Active

What follows are compounds tested against T3, Neuronal acetylcholine receptor; alpha3/beta4 (Homo sapiens) (assay: Inhibition of human alpha3beta4 nAChR expressed in Xenopus laevis oocytes assessed as increase in channel currents at 30 uM at -60 mV holding potential by two electrode voltage clamp assay).
Format: cell-based

Compound | inhibition
COc1ccccc1-c1cc(N(Cc2ccccn2)Cc2ccccn2)ncn1 | Active
COc1ccc(-c2cc(N(Cc3ccccn3)Cc3ccccn3)ncn2)c(F)c1 | Active

The compounds below were run against T4, Neuronal acetylcholine receptor; alpha4/beta2 (Homo sapiens) (assay: Inhibition of human (alpha4)2 (beta2)3 nAChR expressed in Xenopus laevis oocytes assessed as increase in channel currents at 30 uM at -60 mV holding potential by two electrode voltage clamp assay).
Format: cell-based

Compound | inhibition
COc1ccccc1-c1cc(N(Cc2ccccn2)Cc2ccccn2)ncn1 | inactive
COc1ccc(-c2cc(N(Cc3ccccn3)Cc3ccccn3)ncn2)c(F)c1 | inactive

The compounds below were run against T4, Neuronal acetylcholine receptor; alpha4/beta2 (Homo sapiens) (assay: Inhibition of human (alpha4)3 (beta2)2 nAChR expressed in Xenopus laevis oocytes assessed as increase in channel currents at 30 uM at -60 mV holding potential by two electrode voltage clamp assay).
Format: cell-based

Compound | inhibition
COc1ccccc1-c1cc(N(Cc2ccccn2)Cc2ccccn2)ncn1 | inactive
COc1ccc(-c2cc(N(Cc3ccccn3)Cc3ccccn3)ncn2)c(F)c1 | inactive

These compounds were tested against T2, Neuronal acetylcholine receptor subunit alpha-7 (assay: Agonist activity at human alpha7 nAChR expressed in Xenopus laevis oocytes assessed as increase in channel currents at 30 uM at -60 mV holding potential in presence of 10 uM PNU-120596 by two electrode voltage clamp assay).
Format: cell-based
Procedure, shortened: as §1

Compound | Activity
COc1ccccc1-c1cc(N(Cc2ccccn2)Cc2ccccn2)ncn1 | Active
COc1ccc(-c2cc(N(Cc3ccccn3)Cc3ccccn3)ncn2)c(F)c1 | Active

What follows are compounds tested against T4, Neuronal acetylcholine receptor; alpha4/beta2 (Homo sapiens) (assay: Antagonist activity at alpha4beta2 nAChR (unknown origin) transfected in HEK cells assessed as decrease in epibatidine-induced intracellular calcium release incubated for 30 mins by FRET assay).

Compound | Ka [µM]
c1ccc(CN(Cc2ccccn2)c2cc(-c3ccsc3)ncn2)nc1 | > 10
COc1ccccc1-c1cc(N(Cc2ccccn2)Cc2ccccn2)ncn1 | 7.9
COc1ccc(-c2cc(N(Cc3ccccn3)Cc3ccccn3)ncn2)c(F)c1 | 3
COc1cc(F)ccc1-c1cc(N(Cc2ccccn2)Cc2ccccn2)nc(N)n1 | 4.8
FC(F)(F)c1nc(-c2ccsc2)cc(N(Cc2ccccn2)Cc2ccccn2)n1 | 0.96
COc1ccccc1-c1cc(N(Cc2ccccn2)Cc2ccccn2)nc(S(C)(=O)=O)n1 | 7.2

What follows are compounds tested against T2, Neuronal acetylcholine receptor subunit alpha-7 (assay: Agonist activity at human alpha7 nAChR expressed in Xenopus laevis oocytes assessed as increase in channel currents at 30 uM at -60 mV holding potential followed washout for 211 sec and then 60 uM of Ach was applied by two electrode voltage clamp assay).

Compound | Activity
COc1ccccc1-c1cc(N(Cc2ccccn2)Cc2ccccn2)ncn1 | inactive
COc1ccc(-c2cc(N(Cc3ccccn3)Cc3ccccn3)ncn2)c(F)c1 | inactive

Source: ChEMBL document CHEMBL4414639, “Synthesis, Pharmacological Characterization, and Structure-Activity Relationships of Noncanonical Selective Agonists for α7 nAChRs” (J Med Chem, 2019)
